Most compounds without a hit are left out; they make up all but 2.4% or so of the library.
NPY-Y1 antag – NPY-Y1 (human) receptor antagonism | HEK293-CNG Y1 cells, membrane potential fluorescence; NPY at EC95, then isoproterenol | inhibition, % at 3.6 µM | actives 1% (n = 200,000) | AID 1040;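 active means inhibition above the campaign mean inhibition of all tested compounds plus 3 SD, cut at about 20% in these data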;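 further: 0% = DMSO wells given NPY plus isoproterenol and 100% = isoproterenol alone without NPY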
Target sequence (P25929 whole entry, looked up): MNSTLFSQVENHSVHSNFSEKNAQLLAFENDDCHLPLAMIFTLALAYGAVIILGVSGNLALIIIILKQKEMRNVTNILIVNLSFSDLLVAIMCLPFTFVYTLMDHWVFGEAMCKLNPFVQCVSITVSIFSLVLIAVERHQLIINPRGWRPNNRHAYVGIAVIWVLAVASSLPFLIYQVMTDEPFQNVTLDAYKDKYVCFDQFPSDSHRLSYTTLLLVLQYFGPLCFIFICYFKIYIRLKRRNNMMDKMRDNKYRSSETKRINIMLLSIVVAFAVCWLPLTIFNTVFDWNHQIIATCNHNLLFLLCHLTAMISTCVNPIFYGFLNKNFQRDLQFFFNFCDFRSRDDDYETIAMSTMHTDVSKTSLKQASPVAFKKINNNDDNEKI
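System: HEK293 cells with Y1 receptor plus CNG channel / Probe or stimulus: NPY 25 nM then isoproterenol 1 µM plus Ro 20-1724 25 µM / Compound: one concentration, 3.6 µM, in 0.4% DMSO / Schedule: compound incubation 1 h at room temperature, readout 45 min post-stimulation / Measured by: membrane potential fluorescence / Read-out: % inhibition of NPY effect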
NPY-Y2 PAM-ag – human NPY-Y2 potentiation or agonism, primary screen; cells expressing NPY-Y2, potentiator/agonist read-out; AID 1359; activation, % at 3.6 µM; P49146; actives 0.45% (n = 220,000); in the data active means activation above about 27%;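 further: cells stimulated with NPY near EC25 plus isoproterenol at EC100; 0% = vehicle plus submaximal agonist and 100% = vehicle plus saturating agonist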
NPY-Y2 antag – blocks the human neuropeptide Y Y2 receptor; P49146; NPY-Y2 expressing cells, antagonist mode; inhibition, % at 2.7 µM; actives 0.99% (n = 140,000); AID 793;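 further: 0% = vehicle with agonist challenge and 100% = reference antagonist with challenge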
S1P4 antagonist – antagonists of human S1P4 receptor; actives 0.26% (n = 220,000); inhibition, % at 4.98 µM; S1P4-expressing cells, antagonist mode, reporter read-out; O95977; in the data active means inhibition above about 29%;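 further: 0% = wells stimulated with agonist and 100% = vehicle wells without agonist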
S1P4 agonist – agonists of human S1P4 receptor | actives 0.35% (n = 220,000) | AID 1509 | S1P4-expressing cell line, agonist reporter assay | O95977 | activation, % at 4.98 µM; in the data active means activation above about 11%;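 further: 0% = DMSO vehicle and 100% = reference agonist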
NPY-Y1 PAM-ag – human NPY-Y1 potentiation or agonism, primary screen | P25929 | NPY-Y1 expressing cells, potentiator/agonist activation | actives 0.37% (n = 220,000) | AID 1304 | activation, % at 3.6 µM; in the data active means activation above about 33%, passing the limit was not always enough;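 further: cells stimulated with NPY at EC10 then isoproterenol at EC100; 0% = low agonist plus stimulus and 100% = saturating agonist plus stimulus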
NPY1 antag conf – human NPY-Y1 antagonism, confirmation | shares compounds with NPY-Y1 antag | HEK293-CNG NPY-Y1, membrane potential fluorescence, cAMP; NPY challenge against isoproterenol-raised cAMP | inhibition, % at 3.6 µM | actives 21% (n = 1,200) | AID 1254; in the data active means inhibition above about 20%;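 further: 0% = vehicle with agonist plus stimulus and 100% = stimulus alone without agonist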
NPY2 antag ctr – counter-screen for NPY-Y1 antagonists: human NPY-Y2 antagonism. shares compounds with NPY-Y1 antag. HEK293 NPY-Y2 CNG membrane potential fluorescence; cells given NPY, then isoproterenol. inhibition, % at 3.6 µM. actives 28% (n = 1,200);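 further: 0% = DMSO with agonist challenge and 100% = reference antagonist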
An asterisk follows results filed as active; . = not tested or not shown; ! = not confirmed by another sample. Unless noted, no stated cut-off is given here; in the data, active means inhibition above about 17%; inactive means the rest.

SMILES	NPY-Y1 antag	NPY-Y2 PAM-ag	NPY-Y2 antag	S1P4 antagonist	S1P4 agonist	NPY-Y1 PAM-ag	NPY1 antag conf	NPY2 antag ctr
COc1ccc(S(N)(=O)=O)cc1C(=O)NCCCN1CCN(c2ccc(C)cc2)CC1	-4.3	-20.0	0.3	-17.1	0.1	25.3	.	.
O=C(Nc1ccccc1)c1c2c(nc3ccccc13)CCCC2	.	-13.2	.	-2.8	0.1	-35.0	.	.
Cc1ccc(CNC(=O)C(C)C2Sc3ccccc3NC2=O)cc1 (configuration not stated)	.	-12.1	.	-1.1	1.0	-5.5	.	.
COCCCNCCCOc1ccc(C)cc1Br	11.9	-1.7	2.3	-2.8	-2.1	-27.9	.	.
COc1ccc(-c2n[nH]c(=S)n2N)c(OC)c1	1.6	-1.0	.	-3.2	0.5	-7.2	.	.
Cc1ccc(OCc2nc(C#N)c(NCCCn3ccnc3)o2)cc1	0.9	-0.7	1.8	-5.7	-0.5	-21.5	.	.
COc1cccc(NC(=O)CN2CCN(c3ccccc3F)CC2)c1	21.7*	-14.6	5.9	9.1	0.7	-36.4	6.1	5.9
CCCCNc1nc2ccccc2n1CC(=O)Nc1c(C)cccc1CC	31.4*	7.0	9.8	-13.9	1.0	-34.8	19.5	14.2
CCCCC(=O)Nc1ccccc1N1CCN(c2ccccc2)CC1	23.5*	-20.3	.	-10.6	-1.0	-19.7	19.6	29.6*
COc1cccc(CN2CCN(C(=O)CCc3nnc(C4CCCCC4)o3)CC2=O)c1	.	-32.4	.	-19.5	2.1	2.5	.	.
O=C(Nc1ccccc1N1CCN(c2ccccc2)CC1)c1ccccc1F	36.4*	-17.9	.	6.6	-0.3	-7.2	17.8	16.1
Cc1cc(-c2ccccc2)nc(Oc2cccc(C(F)(F)F)c2)c1S(C)(=O)=O	28.9*	-17.2	5.6	6.9	-0.2	-24.8	6.2	2.5
O=C1N(Cc2cccc(Cl)c2)C[C@@H]2C[C@@H](c3ccco3)N3CCC[C@@]123	21.9*	-15.3	.	-3.0	0.6	3.0	11.8	5.7
Cc1ccc(S(=O)(=O)NCC(=O)OCC(=O)Nc2cccc(S(=O)(=O)NC3=NCCCCC3)c2)cc1	-0.1	4.8	.	-6.1	0.2	3.0	.	.
CCN(CC)S(=O)(=O)c1cc(NC(=O)COc2ccc(C#N)cc2OC)ccc1C	24.5*	-9.1	11.8	-14.2	-0.5	-24.9	12.2	29.0*
COc1ccc(-c2ccc(C(=O)O)c(=O)[nH]2)cc1	-3.2	6.4	.	-0.8	1.3	-7.9	.	.
CCN(CC)CCCNc1nc2ccccc2[nH]1	30.1*	-3.9	1.5	-10.3	1.1	-4.0	0.9	0.3
CCOC(=O)c1cn(CC)c2cc(N3CCCCC3)c(F)cc2c1=O	9.6	-3.9	-2.4	-11.2	-0.3	-30.3	.	.
CCCC(=O)Nc1ccc(NC(=O)Cc2ccccc2)cn1	2.7	11.8	2.4	-2.6	2.8	-7.3	.	.
CC(C)(C)NCC(=O)N/N=C/c1ccc(OCc2ccccc2)cc1	25.1*	-32.9	.	-3.0	1.2	-34.9	20.8*	30.9*
COc1cccc(CN(C(=O)Cc2c[nH]c3ccccc23)C(C(=O)NC2CCCCC2)c2ccc(C)o2)c1 (configuration not stated)	23.0*	-0.6	15.8	-14.9	0.4	-20.3	13.2	13.9
CCC(=O)NS(=O)(=O)c1cccnc1Nc1ccccc1Cl	23.9*	-16.5	12.2	8.9	-3.0	-27.5	21.7*	19.3*
COc1ccc2c(c1)C(C)=CC(C)(C)N2C(=O)CSc1nnc(-c2ccc(C)cc2)o1	23.1*	-36.5	15.9	5.3	1.3	-45.8	12.1	10.7
COC(=O)c1ccccc1NC(=O)c1ccc(COc2cc(C)cc(C)c2)o1	6.5	-9.7	8.7	-5.3	1.3	-9.0	.	.
C=CCNC(=O)c1onc(CSc2ccc(F)c(F)c2)c1C(=O)O	20.0	-35.4	11.0	-5.8	0.2	-38.7	.	.
SMILES	NPY-Y1 antag	NPY-Y2 PAM-ag	NPY-Y2 antag	S1P4 antagonist	S1P4 agonist	NPY-Y1 PAM-ag	NPY1 antag conf	NPY2 antag ctr
CN(C)CCSc1nc(-c2ccccc2)nc2c1CCC2	24.1*	-41.9	16.0	-0.6	2.5	-94.4	11.5	19.7*
CCN(CC)C(=O)/C(=C\c1ccc(Br)cc1)NC(=O)c1ccccc1OC	23.4*	-4.5	6.0	-4.7	-0.7	-35.4	13.1	8.9
O=C1NCCNC1(c1c[nH]c2ccccc12)C(F)(F)F (configuration not stated)	0.4	8.8	-1.3	-0.8	2.8	8.1	.	.
CCC(C)NS(=O)(=O)c1ccc(NC(=O)C(Sc2ccccc2)c2ccccc2)cc1 (configuration not stated)	-1.8	11.3	-3.8	16.9	3.1	26.1	.	.
Nc1cc(N)nc(SCc2cc([N+](=O)[O-])cc3c2OCOC3)n1	.	-7.5	.	9.0	-1.3	16.8	.	.
Cc1[nH]c2ccccc2c1C(=O)CSc1nc2ccccc2c(=O)n1-c1ccccc1F	2.9	-22.1	.	-3.1	-2.2	0.4	.	.
COCCCNCCCCOc1c(Cl)cc(C)cc1Br	30.8*	-10.0	6.5	7.5	-3.1	-38.5	7.1	13.4
COc1cccc(CN2CCNC(=O)C2CC(=O)NCCc2cccc(C)n2)c1OC (configuration not stated)	3.9	-23.4	.	10.7	0.7	7.1	.	.
Cc1cccc(NC(=O)CCC(=O)NCCO)c1	4.0	5.1	-0.3	-4.4	-0.2	-11.8	.	.
Cc1nc(NCCCn2ccnc2)c2ccccc2n1	-0.2	0.7	2.0	-12.6	2.3	12.7	.	.
CCOC(=O)N1CCN(C(=O)c2ccc3c(=O)n(Cc4ccccc4OC)c(=S)[nH]c3c2)CC1	21.6*	-33.6	11.0	4.6	0.2	3.4	3.0	6.1
COc1ccc(CN(C)CC(=O)NC(=O)NCc2ccccc2)c(OC)c1	1.4	-2.1	5.3	7.9	3.1	-6.5	.	.
Cc1ccc(-n2cccn2)c(CN2CCCC(C(=O)c3ccc4c(c3)OCO4)C2)c1 (configuration not stated)	27.6*	-24.7	.	-8.1	1.5	-28.0	24.1*	28.4*
Cc1c(Cl)ccc2c(C(=O)NCCN3CCCCC3)cc(-c3ccccn3)nc12	25.3*	-63.3	.	4.5	0.8	-101.7	19.5	28.5*
O=C(O)CCCNS(=O)(=O)Cc1ccccc1	0.5	5.6	0.4	-24.6	-0.5	-1.8	.	.
COc1ccc(Br)cc1CNC(=O)CCc1nc(-c2ccc(C)cc2)no1	21.4*	-16.3	14.4	-13.0	-4.7	-0.1	7.2	8.1
CC1CCCCC1NC(=O)CN1C(=O)NC(Cc2ccccc2)(Cc2ccccc2)C1=O (configuration not stated)	24.4*	-25.4	16.2	-1.2	0.7	-37.1	31.4*	27.9*

Screens deposited in PubChem BioAssay by The Scripps Research Institute Molecular Screening Center.
